These results are taken from ChEMBL document CHEMBL4118168, “Synthesis and structure-activity relationship studies of MI-2 analogues as MALT1 inhibitors” (Bioorg Med Chem, 2018).

By IC50 is commonly meant the concentration at which inhibition is half-maximal. A lower IC50 goes with greater potency.

Active and inactive are the calls of the source. The rule behind the calls is not given here.

The test system of one test is Toledo. The test is described as follows: Antiproliferative activity against human Toledo cells after 48 hrs by CCK8 assay. The class given is functional, cell-based. In general terms: Tetrazolium dyes change colour on reduction, which living cells bring about.
Test [1] has as its target T1, Mucosa-associated lymphoid tissue lymphoma translocation protein 1 (Homo sapiens) (UniProt Q9UDY8).
T1 sequence (whole entry): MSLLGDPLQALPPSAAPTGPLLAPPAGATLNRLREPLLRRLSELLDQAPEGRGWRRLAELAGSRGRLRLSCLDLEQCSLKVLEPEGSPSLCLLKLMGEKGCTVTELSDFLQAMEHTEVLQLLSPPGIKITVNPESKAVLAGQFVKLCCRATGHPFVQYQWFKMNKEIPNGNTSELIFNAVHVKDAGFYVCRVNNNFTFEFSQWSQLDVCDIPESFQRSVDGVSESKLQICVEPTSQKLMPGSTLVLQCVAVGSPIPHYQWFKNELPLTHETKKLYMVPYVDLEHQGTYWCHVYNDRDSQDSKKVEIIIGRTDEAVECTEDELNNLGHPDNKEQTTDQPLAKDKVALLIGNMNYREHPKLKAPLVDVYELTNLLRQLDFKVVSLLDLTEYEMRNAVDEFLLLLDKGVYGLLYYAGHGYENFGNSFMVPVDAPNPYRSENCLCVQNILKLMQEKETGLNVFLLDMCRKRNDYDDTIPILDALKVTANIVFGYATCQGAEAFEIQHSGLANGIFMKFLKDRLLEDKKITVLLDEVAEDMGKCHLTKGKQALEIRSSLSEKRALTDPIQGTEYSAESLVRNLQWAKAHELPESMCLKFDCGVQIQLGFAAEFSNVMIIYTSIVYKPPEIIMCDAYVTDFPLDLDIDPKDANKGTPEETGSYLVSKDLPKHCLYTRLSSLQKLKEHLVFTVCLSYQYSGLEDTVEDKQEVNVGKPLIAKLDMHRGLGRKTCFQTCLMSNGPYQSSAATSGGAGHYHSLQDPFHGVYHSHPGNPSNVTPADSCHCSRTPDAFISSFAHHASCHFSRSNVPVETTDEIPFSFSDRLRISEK
The test is described as follows: Inhibition of MALT1 in PMA/ionomycin-stimulated human Jurkat T cells assessed as reduction in RelB cleavage at 2 uM pretreated for 4 hrs followed by 1 hr incubation with protease inhibitor MG132 and subsequent PMA/ionomycin-stimulation measured after 1 hr by Western blot analysis. It is filed as cell-based. Summed up:
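Jurkat T cells in RPMI 1640 with 10% FBS, seeded at 9×10^5 cells/well, treated with compound or DMSO for 4 h, then 1 h with MG132 (10 μM), then stimulated with PMA. RelB cleavage as the read-out of MALT1 activity, detected by Western blot.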
Background: Immunoblotting shows a protein as a band on a membrane.

For `COCCOc1nc(-c2ccc(Cl)c(Cl)c2)n(-c2ccc(NC(=O)CCl)cc2)n1`, inhibition in the test on Toledo was half-maximal at 800 nM (IC50).

With `COCCOc1nc(-c2ccc(NC(=O)CCl)cc2)n(-c2ccc(Cl)c(Cl)c2)n1`, the inhibition entry in test [1] is “Active”.

`O=C(CCl)Nc1ccc(-n2nc(OCCCO)nc2-c2ccc(Cl)c(Cl)c2)cc1`: the inhibition entry in test [1] was “Active”.

Take `O=C(CCl)Nc1ccc(-n2nc(OCCc3cn(-c4ccccc4)nn3)nc2-c2ccc(Cl)c(Cl)c2)cc1`: the inhibition result in test [1] is “Active”. Also, in the test with Toledo, half-maximal inhibition (IC50) required 380 nM.

`COCCOc1nc(-c2ccc(Cl)cc2)n(-c2ccc(NC(=O)CCl)cc2)n1`: in the test with Toledo, the IC50 turned out to be 1720 nM.

For `O=C(CCl)Nc1ccc(-n2nc(OCC(O)CO)nc2-c2ccc(Cl)c(Cl)c2)cc1` (stereo not given), the inhibition entry in test [1] was “Active”.

Take `O=C(CCl)Nc1ccc(-n2nc(OCCN3CCOCC3)nc2-c2ccc(Cl)c(Cl)c2)cc1`: in the test with Toledo, the IC50 was found to be 470 nM.

Take `COCC(C)Oc1nc(-c2ccc(Cl)c(Cl)c2)n(-c2ccc(NC(=O)CCl)cc2)n1` (stereo not given): the inhibition entry in test [1] was “Active”.

As to `COCCOCCOc1nc(-c2ccc(Cl)c(Cl)c2)n(-c2ccc(NC(=O)CCl)cc2)n1`, in test [1], the inhibition result was “Active”.
